In the library only some 4.3% were active in any assay of this set; here they are far more common.
STAT3 inh = reduces IL-6 driven STAT3 reporter signal | U3A cells, IL-6 STAT3-luciferase reporter, luminescence; host cell line lacks STAT1 | inhibition, % at 5.5 µM | 0.89% of 190,000 active;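 active = inhibition above the mean inhibition across all screened compounds plus 3 SD, cut at about 44% in these data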
STAT3 activator = STAT3 signaling activation; U3A cells, IL-6 STAT3-luciferase reporter, luminescence; 100% = signal with IL-6 EC80 alone; activation (% of control), % at 5.6 µM; 0.91% of 190,000 active; AID 871;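 active = activation above the screen-wide mean of compound activation plus 3 SD, cut at about 130% in these data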
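Material: STAT3-luciferase reporter U3A cells. Controls: IL-6-treated wells, 100% activation. Read-out: % activation versus median of IL-6-stimulated wells. Probe or stimulus: IL-6 stimulus at 33 ng/mL final. Timing: compound 1 h, then IL-6 6 h at 37 °C. Signal: reporter luminescence signal.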
STAT1 activator = activators of IFN-gamma induced STAT1 signaling. NIH 3T3 STAT1-luciferase reporter, luminescence; 100% = IFN-gamma alone, no compound. activation (% of control), % at 5.5 µM. 2.6% of 200,000 active. AID 932;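 active = activation above the screen-wide mean activation plus 3 SD, cut at about 130% in these data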
STAT1 inh = reduces IFN-gamma driven STAT1 reporter signal. NIH 3T3 STAT1-luciferase reporter, luminescence. inhibition, % at 5.5 µM. 0.35% of 200,000 active. AID 920;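 active = inhibition above a set limit, the mean inhibition across all tested compounds plus 3 SD, cut at about 34% in these data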
Numbers stand for hits; – = inactive; · = no result given.

SMILES	STAT3 inh	STAT3 activator	STAT1 activator	STAT1 inh
CC1(C)CC(NC(=O)C(Cl)(Cl)Cl)CC(C)(C)N1	–	–	–	–
CCOC(=O)c1sc(NC(=O)c2ccc3ncsc3c2)nc1C	–	–	148.0	–
CCOC(=O)CNC(=O)c1sc(NC(=O)c2cccc(F)c2)nc1C	–	–	–	–
Cn1c(CSc2nc3ccccc3s2)nc2ccccc21	–	–	141.5	–
COc1ccccc1OCC(=O)NCCSCc1cccc(Cl)c1	–	–	–	–
O=c1sc2ccccc2n1CCOc1ccccc1	–	–	142	–
CCOC(=O)c1ccc2nc(NC(=O)C(C)C)sc2c1	–	–	144.7	–
COC(=O)c1cccc(NC(=S)N2CCN(c3ccccc3F)CC2)c1	–	–	–	–
Cc1cccc(C)c1NC(=O)CN(c1ccccn1)S(=O)(=O)c1ccccc1	–	–	–	–
COc1ccc(-c2cn3cccc(C)c3n2)cc1F	–	–	145.0	–
Cc1cccc(NS(=O)(=O)c2cc(C(=O)N3CCc4ccccc4C3)ccc2Cl)c1C	–	–	–	–
Cc1ccc(/C=N/NC(=O)c2nn(C)cc2Cl)cc1	–	–	129	–
Cc1nc(C#N)c(N/N=C/c2c(F)cccc2Cl)o1	–	–	–	–
CCCCCCn1c(NCC)nc2c1c(=O)n(C)c(=O)n2C	67.3	–	–	39.7
C(=N\Nc1nc(-c2ccccc2)cs1)/c1ccncc1	–	–	149.2	–
CCC1(C)OC(=O)NN(c2ccc(C)cc2)C1(C)O (centres undefined)	–	–	–	–
COC(=O)c1ccc(NC(=O)Cn2nnc3ccccc32)cc1	–	–	134	–
CC(=O)Nc1ccccc1C(=O)C(=O)Nc1ccc(C)c(C)c1	–	–	–	–
O=C(/C=C/c1ccco1)Nc1ccc(-c2nc3ccccc3[nH]2)cc1	–	–	–	–
COc1cc(OC)cc(C(=O)Nc2ccc([N+](=O)[O-])cn2)c1	–	–	–	–
Cc1ccc2[nH]c3c(NCCN4CCOCC4)ncnc3c2c1	–	–	–	–
O=C(NCc1ccc(-c2nc3ccccc3s2)cc1)c1ccc(Br)o1	–	–	137	–
C(=N\Nc1nc2ccccc2[nH]1)/c1cccs1	–	–	148.5	–
Cc1ccc(NC(=O)c2noc3c2CCc2ccccc2-3)cc1	–	–	131	–
Cc1ccc(S(=O)(=O)N2CCC(CN3C(=O)c4cccc5cccc(c45)C3=O)CC2)cc1	–	186	–	–
SMILES	STAT3 inh	STAT3 activator	STAT1 activator	STAT1 inh
COC(=O)c1sccc1N/N=C/c1cccc(Oc2ccccc2)c1	–	–	137.9	–
CN(c1ncc(C(F)(F)F)cc1Cl)n1cc(C(N)=O)c2ccccc2c1=O	–	–	–	–
CCN(CC)c1ccc(/C=N/Nc2nc3ccccc3[nH]2)cc1	–	–	172.5	–
CC1CCc2c(sc3ncn(CCO)c(=O)c23)C1 (centres undefined)	–	–	137.5	–
O=C(NCCCN1CCOCC1)/C(=C/c1cccnc1)NC(=O)c1ccccc1	–	–	–	–
Cc1ccc(-c2nn(-c3ccccc3)cc2C=O)o1	–	–	143	–
CCOC(=O)c1sc(NC(=O)c2ccc(CC)s2)nc1C	–	–	–	–
C/C(CC(=O)Nc1cccc(Cl)c1Cl)=N\NC(=O)c1ccccc1N	–	–	–	–
c1ccc(-c2ccccc2-c2nc(-c3ccncc3)no2)cc1	–	–	–	–
O=C1N=C(N2CCCC2)CN1c1ccccc1	–	–	–	–
O=C(Nc1cc2cccc([N+](=O)[O-])c2oc1=O)c1cccs1	–	–	–	–
CCOc1ccc(NC(=O)CCC(=O)NNC(=O)COc2ccccc2C)cc1	–	–	–	–
Cc1ccc(C(=O)/C=C/Nc2ccccn2)cc1	109	–	–	84
CC(=O)Nc1cccc(-c2nc3ccc(NC(C)=O)cc3s2)c1	–	–	140.2	–
C=CCNc1ncnc2c1[nH]c1ccc(C)cc12	–	–	139	–
CCOC(=O)c1ccc(NC(=O)c2cn(-c3ccccc3)nc2-c2ccncc2)cc1	–	–	–	–
CCOC(=O)c1ccc2nc3c(cc2c1)CCS3	–	–	135.0	–
CC(NC(=O)Nc1nnc(C(F)(F)F)s1)(C(F)(F)F)C(F)(F)F	81.5	–	–	62.5
COc1ccc(CCC(=O)Nc2cc(S(C)(=O)=O)ccc2Cl)cc1	–	–	–	–
COc1cc2cc3c(N)c(C(=O)NCc4ccco4)sc3nc2cc1OC	–	–	146.5	–
COc1ccc(-c2csc(NC(=O)c3nc(-c4ccccc4)oc3C)n2)cc1	–	–	–	–
CN(C(=O)CSC1=NC2C(N=N1)c1cc(Br)ccc1N2C)C1CCCCC1 (centres undefined)	–	–	–	–
O=C1NCCCC2c3cc(O)c4ccccc4c3OC12N1CCCCC1 (centres undefined)	63	–	–	–
O=C(c1ccc(F)cc1F)N1CCN(c2n[nH]c(=O)[nH]c2=O)CC1	–	–	–	–
Nc1cccc(-c2nc3ccccc3s2)c1	–	–	147.4	–
SMILES	STAT3 inh	STAT3 activator	STAT1 activator	STAT1 inh
N#Cc1c(/N=C/C=C/c2ccccc2)sc2c1CCCC2	–	–	–	–
COc1cccc(NC(=O)CCNC(=O)Cn2ccc3ccccc3c2=O)c1	–	–	–	–
COc1ccc(-c2csc(C)n2)cc1OC	–	–	–	–
Clc1ccccc1N/N=C/c1ccc2c(c1)OCO2	–	–	135.4	–
COCCCNC(=O)COc1ccc(Br)cc1Cl	–	–	139	–
Cn1cc(Br)c(C(=O)NNC(=O)Nc2ccccc2C(F)(F)F)n1	–	–	–	–
N/C(=N\OC(=O)c1cccc2ccccc12)c1cccc([N+](=O)[O-])c1	–	–	–	–
O=S(=O)(C/C(=C/CO)S(=O)(=O)c1ccccc1)c1ccccc1	48	–	260	–
COc1cc(NC(=O)c2cccs2)c(C(=O)OCC(=O)c2cc(C)n(-c3ccccc3)c2C)cc1OC	70	–	–	36
CCN(CC)CCn1c(=S)[nH]c2ccc(Br)cc2c1=O	–	–	–	–
COc1ccc(S(=O)(=O)NCCc2nnc3ccc(SCC(=O)Nc4nc(C)cs4)nn23)cc1	–	–	–	–
CCCCNC(=S)N/N=C1\C(=O)c2cccc3cccc1c23	–	–	–	–
COc1cccc(C(=O)O/N=C(\N)c2ccc([N+](=O)[O-])cc2)c1OC	–	–	132.4	–
CCC(C)(C)NC(=O)CN(CCc1cccc(C)c1)C(=O)c1csnn1	–	–	–	–
CCc1cc(C(=O)Nc2ccc(C)cc2Br)cs1	–	144	137	–
COc1ccc2c(c1OC)C(=O)N1c3cccc(Cl)c3C(=O)OC21 (centres undefined)	–	–	–	–
C[C@@H]1CCC[C@H](C)N1Cc1nc(Cc2ccccc2Cl)no1	–	–	–	–
Cc1cccc(NC(=O)/C=C/c2ccc(Cl)cc2)n1	–	–	139	–
Cc1ccc(CNC(=O)c2ccc(OCC3CCCO3)cc2)cc1 (centres undefined)	–	–	–	–
Cn1cc(Cl)c(C(=O)N/N=C/c2ccc(OS(=O)(=O)c3ccccc3)cc2)n1	–	–	–	–
O=C1CC(c2ccc(F)cc2)Sc2ccccc2N1 (centres undefined)	–	135	–	–
COc1ccc(NC(=O)Nc2nc3c(s2)CCCC3)cc1	–	–	147.7	–
Cc1cc(N)n2ncc(-c3cccc(Br)c3)c2n1	–	–	141.8	–
CC(C)c1ccc(C(=O)NN2C(=O)C3CCCCC3C2=O)cc1 (centres undefined)	–	–	144	–
